In ChEMBL document CHEMBL1629612, “Characterization and sequence analysis of extended-spectrum-{beta}-lactamase-encoding genes from Escherichia coli, Klebsiella pneumoniae, and Proteus mirabilis isolates collected during tigecycline phase 3 clinical trials” (2009):
In brackets after ≈: the same amount, converted by molar mass.

Tests used:
Format in all cases: functional
Escherichia coli [1] = experiment: Antimicrobial activity against Escherichia coli expressing beta-lactamase AmpC and extended-spectrum beta-lactamase by Etest
In short: (§1)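 Clinical isolates from tigecycline phase 3 trials were received as frozen primary cultures. Serial isolates from one patient were riboprinted, and only the first of identical strains was kept. β-Lactamase genes were assigned by PCR. ESBL confirmation used Etest ESBL strips carrying ceftazidime or cefotaxime, alone and combined with clavulanic acid, following the strip maker's instructions.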

Escherichia coli [2] = experiment: Antimicrobial activity against Escherichia coli expressing beta-lactamase AmpC by Etest; in short: as §1
Klebsiella pneumoniae [3] = experiment: Antimicrobial activity against Klebsiella pneumoniae expressing beta-lactamase CTX by Etest based on multiple determinants
In short: (§2)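 Clinical isolates from tigecycline phase 3 trials were received as frozen primary cultures. Repeat isolates from one patient were riboprinted, and only the first of identical strains was kept. β-lactamase genes were assigned by PCR against control strains, plus isoelectric focusing. ESBL confirmation used Etest ESBL strips carrying ceftazidime or cefotaxime with clavulanic acid, read per the manufacturer's instructions.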

Escherichia coli [4] = experiment: Antimicrobial activity against Escherichia coli expressing beta-lactamase CTX and SHV by Etest; in short: as §1
Escherichia coli [5] = experiment: Antimicrobial activity against Escherichia coli expressing beta-lactamase CTX by Etest based on multiple determinants; in short: as §1
Klebsiella pneumoniae [6] = experiment: Antimicrobial activity against Klebsiella pneumoniae extended-spectrum beta-lactamase producing isolate by Etest; in short: as §2
Proteus mirabilis [7] = experiment: Antimicrobial activity against Proteus mirabilis extended-spectrum beta-lactamase producing isolate by Etest; in short: as §2
Escherichia coli [8] = experiment: Antimicrobial activity against Escherichia coli expressing beta-lactamase SHV by Etest; in short: as §1
Escherichia coli [9] = experiment: Antimicrobial activity against Escherichia coli expressing beta-lactamase CTX by Etest based on single determinant; in short: as §1
Klebsiella pneumoniae [10] = experiment: Antimicrobial activity against Klebsiella pneumoniae expressing beta-lactamase SHV by Etest based on single determinant; in short: as §2
Klebsiella pneumoniae [11] = experiment: Antimicrobial activity against Klebsiella pneumoniae expressing beta-lactamase SHV by Etest based on multiple determinants; in short: as §2
Klebsiella pneumoniae [12] = experiment: Antimicrobial activity against Klebsiella pneumoniae expressing beta-lactamase CTX by Etest based on single determinant; in short: as §2
Klebsiella pneumoniae [13] = experiment: Antimicrobial activity against Klebsiella pneumoniae expressing extended-spectrum beta-lactamase and beta-lactamase AmpC by Etest; in short: as §1
Proteus mirabilis [14] = experiment: Antimicrobial activity against Proteus mirabilis expressing extended-spectrum beta-lactamase by Etest based on single determinant; in short: as §2
Proteus mirabilis [15] = experiment: Antimicrobial activity against Proteus mirabilis expressing extended-spectrum beta-lactamase by Etest based on multiple determinants; in short: as §2
Proteus mirabilis [16] = experiment: Antimicrobial activity against Proteus mirabilis expressing beta-lactamase AmpC by Etest; in short: as §2
Escherichia coli [17] = experiment: Antimicrobial activity against Escherichia coli extended-spectrum beta-lactamase producing isolate by Etest; in short: as §1
Klebsiella pneumoniae [18] = experiment: Antimicrobial activity against Klebsiella pneumoniae expressing beta-lactamase SHV and CTX by Etest; in short: as §2
Klebsiella pneumoniae [19] = experiment: Antimicrobial activity against Klebsiella pneumoniae expressing beta-lactamase DHA by Etest; in short: as §1

Row | SMILES | MIC50 (Escherichia coli [1]) | MIC90 (Escherichia coli [1]) | MIC (Escherichia coli [2]) | MIC50 (Klebsiella pneumoniae [3]) | MIC90 (Klebsiella pneumoniae [3]) | MIC50 (Escherichia coli [4]) | MIC90 (Escherichia coli [4]) | MIC50 (Escherichia coli [5]) | MIC90 (Escherichia coli [5]) | MIC50 (Klebsiella pneumoniae [6]) | MIC90 (Klebsiella pneumoniae [6]) | MIC50 (Proteus mirabilis [7]) | MIC90 (Proteus mirabilis [7]) | MIC (Escherichia coli [8]) | MIC50 (Escherichia coli [9]) | MIC90 (Escherichia coli [9]) | MIC50 (Klebsiella pneumoniae [10]) | MIC90 (Klebsiella pneumoniae [10]) | MIC (Klebsiella pneumoniae [11]) | MIC50 (Klebsiella pneumoniae [12]) | also measured
1 | CO/N=C(\C(=O)N[C@@H]1C(=O)N2C(C(=O)[O-])=C(C[N+]3(C)CCCC3)CS[C@H]12)c1csc(N)n1 [CEFEPIME] | 16 µg/mL (≈ 33.3 µM) | > 16 µg/mL | 2 µg/mL (≈ 4.16 µM) | 16 µg/mL (≈ 33.3 µM) | > 16 µg/mL | 16 µg/mL (≈ 33.3 µM) | > 16 µg/mL | 16 µg/mL (≈ 33.3 µM) | > 16 µg/mL | 8 µg/mL (≈ 16.6 µM) | > 16 µg/mL | 2 µg/mL (≈ 4.16 µM) | > 16 µg/mL | 2 µg/mL (≈ 4.16 µM) | 16 µg/mL (≈ 33.3 µM) | > 16 µg/mL | ≤ 2 µg/mL | > 16 µg/mL | 2 µg/mL (≈ 4.16 µM) | 16 µg/mL (≈ 33.3 µM) | MIC90 (Klebsiella pneumoniae [12]): > 16 µg/mL; MIC (Klebsiella pneumoniae [13]): 2 µg/mL (≈ 4.16 µM); MIC (Proteus mirabilis [14]): 1 µg/mL (≈ 2.08 µM); MIC (Proteus mirabilis [15]): 1 µg/mL (≈ 2.08 µM); MIC (Proteus mirabilis [16]): 2 µg/mL (≈ 4.16 µM)
2 | CO/N=C(\C(=O)N[C@@H]1C(=O)N2C(C(=O)O)=C(COC(C)=O)CS[C@H]12)c1csc(N)n1 [CEFOTAXIME] | > 32 µg/mL | > 32 µg/mL | 4 µg/mL (≈ 8.78 µM) | > 32 µg/mL | > 32 µg/mL | > 32 µg/mL | > 32 µg/mL | > 32 µg/mL | > 32 µg/mL | > 32 µg/mL | > 32 µg/mL | 32 µg/mL (≈ 70.3 µM) | > 32 µg/mL | 4 µg/mL (≈ 8.78 µM) | > 32 µg/mL | > 32 µg/mL | 16 µg/mL (≈ 35.1 µM) | > 32 µg/mL | 2 µg/mL (≈ 4.39 µM) | > 32 µg/mL | MIC50 (Escherichia coli [17]): > 32 µg/mL; MIC90 (Escherichia coli [17]): > 32 µg/mL; MIC90 (Klebsiella pneumoniae [12]): > 32 µg/mL; MIC50 (Klebsiella pneumoniae [18]): > 32 µg/mL; MIC90 (Klebsiella pneumoniae [18]): > 32 µg/mL; MIC (Klebsiella pneumoniae [13]): 1 µg/mL (≈ 2.2 µM); MIC (Klebsiella pneumoniae [19]): 2 µg/mL (≈ 4.39 µM); MIC (Proteus mirabilis [14]): 0.25 µg/mL (≈ 0.549 µM); MIC (Proteus mirabilis [15]): 8 µg/mL (≈ 17.6 µM); MIC (Proteus mirabilis [16]): 16 µg/mL (≈ 35.1 µM)
3 | CC(C)(O/N=C(\C(=O)N[C@@H]1C(=O)N2C(C(=O)[O-])=C(C[n+]3ccccc3)CS[C@H]12)c1csc(N)n1)C(=O)O [CEFTAZIDIME] | > 32 µg/mL | > 32 µg/mL | 4 µg/mL (≈ 7.32 µM) | 32 µg/mL (≈ 58.5 µM) | > 64 µg/mL | 16 µg/mL (≈ 29.3 µM) | 64 µg/mL (≈ 117 µM) | 32 µg/mL (≈ 58.5 µM) | 64 µg/mL (≈ 117 µM) | 32 µg/mL (≈ 58.5 µM) | > 64 µg/mL | 64 µg/mL (≈ 117 µM) | > 64 µg/mL | 16 µg/mL (≈ 29.3 µM) | 16 µg/mL (≈ 29.3 µM) | 64 µg/mL (≈ 117 µM) | 8 µg/mL (≈ 14.6 µM) | > 64 µg/mL | 16 µg/mL (≈ 29.3 µM) | 32 µg/mL (≈ 58.5 µM) | MIC50 (Escherichia coli [17]): 32 µg/mL (≈ 58.5 µM); MIC90 (Escherichia coli [17]): > 64 µg/mL; MIC90 (Klebsiella pneumoniae [12]): > 64 µg/mL; MIC50 (Klebsiella pneumoniae [18]): 64 µg/mL (≈ 117 µM); MIC90 (Klebsiella pneumoniae [18]): > 64 µg/mL; MIC (Klebsiella pneumoniae [13]): 4 µg/mL (≈ 7.32 µM); MIC (Klebsiella pneumoniae [19]): 64 µg/mL (≈ 117 µM); MIC (Proteus mirabilis [14]): 2 µg/mL (≈ 3.66 µM); MIC (Proteus mirabilis [15]): 2 µg/mL (≈ 3.66 µM); MIC (Proteus mirabilis [16]): 64 µg/mL (≈ 117 µM)
4 | CO/N=C(\C(=O)N[C@@H]1C(=O)N2C(C(=O)O)=C(CSc3nc(=O)c(O)nn3C)CS[C@H]12)c1csc(N)n1 [CEFTRIAXONE] | > 32 µg/mL | > 32 µg/mL | 4 µg/mL (≈ 7.21 µM) | > 32 µg/mL | > 32 µg/mL | > 32 µg/mL | > 32 µg/mL | > 32 µg/mL | > 32 µg/mL | > 32 µg/mL | > 32 µg/mL | 8 µg/mL (≈ 14.4 µM) | 32 µg/mL (≈ 57.7 µM) | 4 µg/mL (≈ 7.21 µM) | > 32 µg/mL | > 32 µg/mL | 8 µg/mL (≈ 14.4 µM) | > 32 µg/mL | 2 µg/mL (≈ 3.61 µM) | > 32 µg/mL | MIC50 (Escherichia coli [17]): > 32 µg/mL; MIC90 (Escherichia coli [17]): > 32 µg/mL; MIC90 (Klebsiella pneumoniae [12]): > 32 µg/mL; MIC50 (Klebsiella pneumoniae [18]): > 32 µg/mL; MIC90 (Klebsiella pneumoniae [18]): > 32 µg/mL; MIC (Klebsiella pneumoniae [13]): 2 µg/mL (≈ 3.61 µM); MIC (Klebsiella pneumoniae [19]): 1 µg/mL (≈ 1.8 µM); MIC (Proteus mirabilis [14]): 1 µg/mL (≈ 1.8 µM); MIC (Proteus mirabilis [15]): 2 µg/mL (≈ 3.61 µM); MIC (Proteus mirabilis [16]): 8 µg/mL (≈ 14.4 µM)
